Experimental data as given in ChEMBL document CHEMBL2046366, “Design, synthesis and biological evaluation of novel imidazopyridines as potential antidiabetic GSK3β inhibitors” (Bioorg Med Chem Lett, 2012).

Tests used:
[1] = AUC in ICR mouse at 27.3 mg/kg, po; assay type: ADME, organism-based; parameters: dose 27.3 mg/kg, route oral; details: plasma
Summary of the method: (§1)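 Single oral dose of 27.3 mg kg^-1, given as HCl salt formulation, to male ICR mice (n = 2). AUC, Cmax and Tmax were derived from plasma concentration–time data.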

[2] = Cmax in ICR mouse at 27.3 mg/kg, po; assay type: ADME, organism-based; parameters: dose 27.3 mg/kg, route oral; details: in vivo; summary of the method: as §1
[3] = Tmax in ICR mouse at 27.3 mg/kg, po; assay type: ADME, organism-based; parameters: dose 27.3 mg/kg, route oral; details: in vivo; summary of the method: as §1
[4] = Metabolic stability in mouse liver microsome after 45 mins by mass spectroscopy; assay type: ADME; details: liver microsomes, read-out: Stability
Summary of the method: (§2)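 Compound incubated with human or mouse liver microsomes at 37 °C for 45 min. Percent compound remaining was measured by mass spectrometry.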

[5] = Metabolic stability in human liver microsome after 45 mins by mass spectroscopy; assay type: ADME; details: liver microsomes, read-out: Stability; summary of the method: as §2

Question: For COc1ccc(-c2nc3c(C(=O)Nc4cnccc4C)ccnc3[nH]2)cc1.Cl, which AUC [1] is on record?
Answer: The AUC was 645 ng·h/mL.

Question: What about the Cmax [2] of the same compound?
Answer: The Cmax was 496 ng/mL.

Question: And the Tmax [3]?
Answer: Its Tmax is 0.5 h.

Question: Which remaining at 0.75 h [4] does the source give for CS(=O)(=O)Nc1ccc(CCNC(=O)c2ccnc3[nH]c(-c4ccc(Cl)cc4)nc23)cc1 here?
Answer: Its remaining at 0.75 h is 70.2%.

Question: What about the remaining at 0.75 h [5] of the same compound?
Answer: Its remaining at 0.75 h is 86.6%.

Question: Which AUC [1] does the source give for COc1ccncc1NC(=O)c1ccnc2[nH]c(-c3ccc(F)cc3)nc12.Cl here?
Answer: The AUC was 545 ng·h/mL.

Question: And the Cmax [2]?
Answer: Its Cmax is 228 ng/mL.

Question: And the Tmax [3]?
Answer: Its Tmax is 1 h.

Question: Which results are given for O=C(NCCc1cccnc1Cl)c1ccnc2[nH]c(-c3ccoc3)nc12?
Answer: remaining at 0.75 h [4]: 1.5%; remaining at 0.75 h [5]: 26.5%

Question: Which remaining at 0.75 h [4] does the source give for O=C(NCCc1ccc(F)nc1)c1ccnc2nc(-c3ccc(F)cc3)[nH]c12 here?
Answer: The remaining at 0.75 h was 2.9%.

Question: What about the remaining at 0.75 h [5] of the same compound?
Answer: The remaining at 0.75 h was 9.4%.

Question: With Cc1ccncc1NC(=O)c1ccnc2[nH]c(N3CCC(c4ccccc4)C3)nc12.Cl (centres undefined) as the compound, how does the AUC [1] read?
Answer: The AUC was 39 ng·h/mL.

Question: For Cc1ccc(NC(=O)c2ccnc3[nH]c(-c4ccc(F)cc4)nc23)cn1, which remaining at 0.75 h [4] is on record?
Answer: The remaining at 0.75 h was 47.4%.

Question: What about the remaining at 0.75 h [5] of the same compound?
Answer: The remaining at 0.75 h was 33.3%.

Question: With CN(C)S(=O)(=O)Nc1ccc(CCNC(=O)c2ccnc3[nH]c(-c4ccsc4)nc23)cc1 as the compound, how does the remaining at 0.75 h [4] read?
Answer: The remaining at 0.75 h was 1.6%.

Question: And the remaining at 0.75 h [5]?
Answer: Its remaining at 0.75 h is 13.3%.

Question: With CS(=O)(=O)Nc1ccc(CCNC(=O)c2ccnc3[nH]c(-c4ccc(F)cc4)nc23)cc1 as the compound, how does the remaining at 0.75 h [4] read?
Answer: Its remaining at 0.75 h is 0.8%.

Question: What about the remaining at 0.75 h [5] of the same compound?
Answer: The remaining at 0.75 h was 13%.

Question: For Cc1ccc(NC(=O)c2ccnc3[nH]c(-c4ccc(F)cc4)nc23)cn1.Cl, which AUC [1] is on record?
Answer: The AUC was 2400 ng·h/mL.

Question: What about the Cmax [2] of the same compound?
Answer: The Cmax was 843 ng/mL.

Question: What about the Tmax [3] of the same compound?
Answer: Its Tmax is 3 h.

Question: With CCOc1ccncc1NC(=O)c1ccnc2[nH]c(-c3cccc(OC)c3)nc12 as the compound, how does the remaining at 0.75 h [4] read?
Answer: The remaining at 0.75 h was 6.4%.

Question: And the remaining at 0.75 h [5]?
Answer: Its remaining at 0.75 h is 23.8%.

Question: With CCN(CC)c1ccc(-c2nc3c(C(=O)Nc4cnccc4C)ccnc3[nH]2)cc1 as the compound, how does the remaining at 0.75 h [4] read?
Answer: The remaining at 0.75 h was 0%.

Question: What about the remaining at 0.75 h [5] of the same compound?
Answer: The remaining at 0.75 h was 0%.

Question: What does the source list for COc1ccncc1NC(=O)c1ccnc2[nH]c(-c3cccc(Cl)c3)nc12?
Answer: remaining at 0.75 h [4]: 46.7%; remaining at 0.75 h [5]: 36.5%

Question: For CCOc1ccncc1NC(=O)c1ccnc2[nH]c(-c3ccc(F)cc3)nc12, which remaining at 0.75 h [4] is on record?
Answer: The remaining at 0.75 h was 36%.

Question: And the remaining at 0.75 h [5]?
Answer: The remaining at 0.75 h was 38%.

Question: With O=C(NCCc1cccc(O)c1)c1ccnc2[nH]c(-c3ccc(F)cc3)nc12 as the compound, how does the remaining at 0.75 h [4] read?
Answer: The remaining at 0.75 h was 11.1%.

Question: And the remaining at 0.75 h [5]?
Answer: The remaining at 0.75 h was 12.1%.

Question: With COc1ccncc1NC(=O)c1ccnc2[nH]c(-c3ccc(F)cc3)nc12 as the compound, how does the remaining at 0.75 h [4] read?
Answer: Its remaining at 0.75 h is 87%.

Question: And the remaining at 0.75 h [5]?
Answer: Its remaining at 0.75 h is 71%.

Question: With COc1ccncc1NC(=O)c1ccnc2nc(-c3ccncc3)[nH]c12 as the compound, how does the remaining at 0.75 h [4] read?
Answer: The remaining at 0.75 h was 27%.

Question: What about the remaining at 0.75 h [5] of the same compound?
Answer: The remaining at 0.75 h was 96%.

Question: Which remaining at 0.75 h [4] does the source give for CCOc1ccncc1NC(=O)c1ccnc2[nH]c(-c3cccnc3)nc12 here?
Answer: Its remaining at 0.75 h is 6.3%.

Question: And the remaining at 0.75 h [5]?
Answer: Its remaining at 0.75 h is 6.5%.

Question: For O=C(Nc1cccnc1)c1ccnc2[nH]c(-c3ccc(F)cc3)nc12, which remaining at 0.75 h [4] is on record?
Answer: Its remaining at 0.75 h is 70%.

Question: Which remaining at 0.75 h [4] does the source give for O=C(NCCCc1ccc(Cl)nc1)c1ccnc2[nH]c(-c3ccc(F)cc3)nc12 here?
Answer: The remaining at 0.75 h was 4.2%.

Question: And the remaining at 0.75 h [5]?
Answer: Its remaining at 0.75 h is 25.7%.

Question: For COc1ccc(-c2nc3c(C(=O)Nc4cnccc4C)ccnc3[nH]2)cc1, which remaining at 0.75 h [4] is on record?
Answer: Its remaining at 0.75 h is 56.8%.

Question: What about the remaining at 0.75 h [5] of the same compound?
Answer: Its remaining at 0.75 h is 51.4%.

Question: Which remaining at 0.75 h [4] does the source give for COc1cccc(-c2nc3c(C(=O)Nc4cnccc4C)ccnc3[nH]2)c1 here?
Answer: The remaining at 0.75 h was 6.6%.

Question: And the remaining at 0.75 h [5]?
Answer: The remaining at 0.75 h was 4%.

Question: Which AUC [1] does the source give for COc1ccncc1NC(=O)c1ccnc2[nH]c(-c3cccc(Cl)c3)nc12.Cl here?
Answer: The AUC was 27 ng·h/mL.

Question: Which remaining at 0.75 h [4] does the source give for Cc1ccncc1NC(=O)c1ccnc2[nH]c(N3CCC(c4ccccc4)C3)nc12 (centres undefined) here?
Answer: The remaining at 0.75 h was 28.9%.

Question: What about the remaining at 0.75 h [5] of the same compound?
Answer: Its remaining at 0.75 h is 36.5%.

Question: Which remaining at 0.75 h [4] does the source give for CS(=O)(=O)Nc1ccc(CCNC(=O)c2ccnc3[nH]c(-c4cccs4)nc23)cc1 here?
Answer: Its remaining at 0.75 h is 2.2%.

Question: And the remaining at 0.75 h [5]?
Answer: The remaining at 0.75 h was 36.8%.

Question: Which results are given for CN(C)S(=O)(=O)Nc1ccc(CCNC(=O)c2ccnc3[nH]c(-c4ccc(F)cc4)nc23)cc1?
Answer: remaining at 0.75 h [4]: 1%; remaining at 0.75 h [5]: 7.4%

Question: What does the source list for CS(=O)(=O)Nc1ccc(CCNC(=O)c2ccnc3[nH]c(-c4ccoc4)nc23)cc1?
Answer: remaining at 0.75 h [4]: 5.2%; remaining at 0.75 h [5]: 47%
